One block for each compound: values may come before it.
Columns and labels:
[1] = target: T1, Vent(exo−) DNA polymerase (Thermococcus litoralis, UniProt P30317, D141A/E143A); details: screening with eight different DNA polymerases; cited from earlier work
T1 sequence (P30317 with tags, fused parts or gaps D141A/E143A): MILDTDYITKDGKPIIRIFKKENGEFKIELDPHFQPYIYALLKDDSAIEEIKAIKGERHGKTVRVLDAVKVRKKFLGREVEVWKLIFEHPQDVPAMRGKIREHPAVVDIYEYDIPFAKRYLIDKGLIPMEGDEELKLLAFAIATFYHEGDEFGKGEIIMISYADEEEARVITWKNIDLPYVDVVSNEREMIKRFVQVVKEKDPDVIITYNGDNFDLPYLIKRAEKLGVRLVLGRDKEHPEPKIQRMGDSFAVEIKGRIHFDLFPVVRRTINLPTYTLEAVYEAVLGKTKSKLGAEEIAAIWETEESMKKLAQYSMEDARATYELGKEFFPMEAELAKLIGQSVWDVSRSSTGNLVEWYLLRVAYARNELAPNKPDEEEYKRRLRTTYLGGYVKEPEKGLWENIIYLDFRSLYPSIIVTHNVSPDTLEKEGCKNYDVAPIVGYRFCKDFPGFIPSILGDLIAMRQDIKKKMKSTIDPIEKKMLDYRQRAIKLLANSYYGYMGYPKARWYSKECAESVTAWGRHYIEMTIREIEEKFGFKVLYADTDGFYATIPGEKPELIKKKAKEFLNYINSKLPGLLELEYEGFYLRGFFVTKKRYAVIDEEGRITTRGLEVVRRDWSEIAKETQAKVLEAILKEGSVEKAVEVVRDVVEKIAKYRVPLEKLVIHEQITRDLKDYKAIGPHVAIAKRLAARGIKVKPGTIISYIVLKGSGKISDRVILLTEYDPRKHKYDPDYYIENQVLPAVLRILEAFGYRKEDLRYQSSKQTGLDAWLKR

[2] = UV deprotection studies of 5′-O-TBS derivatives; assay type: physicochemical; details: for DT1/2 (deprotection half-life time) at 302 nm / DT1/2 (deprotection half-life time) at 365 nm: 1 mM in methanol, 0.5 mW transilluminator, triplicate
Summary of the method: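 The test compound, in methanol at 1 mM in a scintillation vial, was irradiated with a 0.5 mW transilluminator at 302 or 365 nm. Aliquots taken at time intervals went to reverse-phase HPLC to follow loss of starting material and appearance of the deprotected product (loss of the 2-nitrobenzyl group). DT1/2 is the time at 50% deprotection, read from kinetic plots. Each compound was run in triplicate.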

Bst DNA polymerase [3] = target: T2, Bst DNA polymerase (Geobacillus stearothermophilus, UniProt P52026); experiment: Oligonucleotide template assay; assay type: biochemical, Bacillus stearothermophilus; details: for Incorporation: Bst, five-base poly-thymidine template, high concentrations (100 μM)
T2 sequence (P52026 289-876 limits assumed): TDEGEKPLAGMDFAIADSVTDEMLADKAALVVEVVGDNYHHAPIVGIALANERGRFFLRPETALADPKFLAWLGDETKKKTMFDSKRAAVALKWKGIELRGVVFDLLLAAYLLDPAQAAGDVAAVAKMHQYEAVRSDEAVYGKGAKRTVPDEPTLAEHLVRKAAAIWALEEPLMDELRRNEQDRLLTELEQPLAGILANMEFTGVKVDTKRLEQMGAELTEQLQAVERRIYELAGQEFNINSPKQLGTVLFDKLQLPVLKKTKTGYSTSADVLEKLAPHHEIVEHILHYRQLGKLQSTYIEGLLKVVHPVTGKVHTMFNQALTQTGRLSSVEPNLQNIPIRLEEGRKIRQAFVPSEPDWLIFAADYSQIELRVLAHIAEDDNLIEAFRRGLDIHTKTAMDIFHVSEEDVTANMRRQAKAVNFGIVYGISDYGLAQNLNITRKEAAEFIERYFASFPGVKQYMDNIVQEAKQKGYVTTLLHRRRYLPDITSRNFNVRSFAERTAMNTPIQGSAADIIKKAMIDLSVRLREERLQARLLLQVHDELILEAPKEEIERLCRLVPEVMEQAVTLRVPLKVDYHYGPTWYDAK

Bst DNA polymerase [4] = target: T2, Bst DNA polymerase; experiment: PEP; assay type: biochemical, Bacillus stearothermophilus
[5] = target: T3, DeepVent(exo−) DNA polymerase (Pyrococcus sp. GB-D, UniProt Q51334, D141A/E143A); experiment: PEP; assay type: biochemical, Pyrococcus species GB-D
T3 sequence (Q51334 with tags, fused parts or gaps D141A/E143A): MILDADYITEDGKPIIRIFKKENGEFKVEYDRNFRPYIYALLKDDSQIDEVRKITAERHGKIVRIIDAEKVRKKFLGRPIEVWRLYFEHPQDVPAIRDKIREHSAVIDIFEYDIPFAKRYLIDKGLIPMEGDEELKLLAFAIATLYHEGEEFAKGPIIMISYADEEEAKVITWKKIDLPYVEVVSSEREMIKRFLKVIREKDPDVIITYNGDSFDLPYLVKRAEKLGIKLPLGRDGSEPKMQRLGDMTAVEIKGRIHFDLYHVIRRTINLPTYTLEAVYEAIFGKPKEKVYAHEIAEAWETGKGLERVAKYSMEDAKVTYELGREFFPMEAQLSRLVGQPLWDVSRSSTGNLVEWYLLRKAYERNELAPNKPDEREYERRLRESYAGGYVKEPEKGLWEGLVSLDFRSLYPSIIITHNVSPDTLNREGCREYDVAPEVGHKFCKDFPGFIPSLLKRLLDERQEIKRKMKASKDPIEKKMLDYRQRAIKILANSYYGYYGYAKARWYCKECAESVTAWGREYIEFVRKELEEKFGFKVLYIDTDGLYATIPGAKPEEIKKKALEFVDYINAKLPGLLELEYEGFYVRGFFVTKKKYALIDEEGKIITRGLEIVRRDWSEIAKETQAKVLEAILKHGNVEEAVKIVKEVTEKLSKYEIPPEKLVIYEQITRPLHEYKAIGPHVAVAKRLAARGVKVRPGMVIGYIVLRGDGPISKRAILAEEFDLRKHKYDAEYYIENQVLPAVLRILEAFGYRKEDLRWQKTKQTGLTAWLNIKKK

[6] = target: T1, Vent(exo−) DNA polymerase; experiment: PEP; assay type: biochemical

Structure (SMILES): C=CCO[C@H]1C[C@H](n2cnc3c(N)ncnc32)O[C@@H]1COP(=O)(O)OP(=O)(O)OP(=O)(O)O [3′-O-allyl-dATP]
Activity as polymerase substrate [1]: limited activity at high micromolar concentrations

Structure (SMILES): CC(C)(C)[Si](C)(C)OC[C@H]1O[C@@H](n2cnc3c(N)ncnc32)C[C@@H]1OCc1ccccc1[N+](=O)[O-] [Compound Ib, 5’-O-tert-Butyldimethylsilyl-3’-O-(2-nitrobenzyl)-2’-deoxyadenosine]
DT1/2 (deprotection half-life time) at 302 nm [2]: 60 s | DT1/2 (deprotection half-life time) at 365 nm [2]: 152 s

Structure (SMILES): CC(C)(C)[Si](C)(C)OC[C@H]1O[C@@H](n2cnc3c(NCc4ccccc4[N+](=O)[O-])ncnc32)C[C@@H]1O [IIIb, N^6-(2-Nitrobenzyl)-5’-O-tert-butyldimethylsilyl-2’-deoxyadenosine]
DT1/2 (deprotection half-life time) at 302 nm [2]: 46 s | DT1/2 (deprotection half-life time) at 365 nm [2]: 144 s

Structure (SMILES): Nc1ncnc2c1ncn2[C@H]1C[C@H](O)[C@@H](COP(=O)(O)OP(=O)(O)OP(=O)(O)O)O1 [dATP, 2′-Deoxyadenosine triphosphate]
IC50 (Bst DNA polymerase [4]): 1.2 ± 0.1 nM | IC50 [5]: 2.8 ± 0.2 nM | IC50 [6]: 1.6 ± 0.2 nM

Other lines, results leading:

Deprotection rate relative to compound Ib ([2]; faster than Ib at both deprotection wavelengths (302 and 365 nm)): approximately 3 fold
Structure (SMILES): CC(C)(C)[Si](C)(C)OC[C@H]1O[C@@H](n2cnc3c(N(Cc4ccccc4[N+](=O)[O-])Cc4ccccc4[N+](=O)[O-])ncnc32)C[C@@H]1O [IIb, N^6, N^6-Bis-(2-nitrobenzyl)-5’-O-tert-butyldimethylsilyl-2’deoxyadenosine]

Activity by DNA polymerase incorporation assays (Bst DNA polymerase [3]): inactive | Incorporation (Bst DNA polymerase [3]): did not show significant incorporation
Structure (SMILES): O=[N+]([O-])c1ccccc1CN(Cc1ccccc1[N+](=O)[O-])c1ncnc2c1ncn2[C@H]1C[C@H](O)[C@@H](COP(=O)(O)OP(=O)(O)OP(=O)(O)O)O1 [IIc, N^6, N^6-Bis-(2-nitrobenzyl)-2’-deoxyadenosine-5’-triphosphate]

Activity by DNA polymerase incorporation assays (Bst DNA polymerase [3]): inactive | Incorporation (Bst DNA polymerase [3]): did not show significant incorporation
Structure (SMILES): Nc1ncnc2c1ncn2[C@H]1C[C@H](OCc2ccccc2[N+](=O)[O-])[C@@H](COP(=O)(O)OP(=O)(O)OP(=O)(O)O)O1 [Ic, 3’-O-(2-Nitrobenzyl)-2’-deoxyadenosine-5’-triphosphate]

Source: paper PMC2095803 (Nucleic Acids Research, 2007)
